Source: ChEMBL document CHEMBL4393708, “Pyridinylimidazoles as dual glycogen synthase kinase 3β/p38α mitogen-activated protein kinase inhibitors” (Eur J Med Chem, 2019)
pIC50: −log10 of the molar value.

Experiments:
[1] = target: T1, Mitogen-activated protein kinase 14 (Homo sapiens, UniProt Q16539); experiment: Inhibition of p38alpha MAPK (unknown origin) using ATF-2 as substrate after 1 hr by ELISA
[2] = target: Glycogen synthase kinase-3 beta (Homo sapiens, UniProt P49841); experiment: Competitive inhibition of human recombinant full length GSK3beta using YRRAAVPPSPSLSRHSSPHQ(pS)EDEEE as substrate preincubated with enzyme for 10 mins followed by substrate and 25 uM ATP addition measured after 60 mins by ADP-Glo luminescence assay
Summary of the method: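 Compounds in serial dilutions were preincubated with kinase for 10 min at rt. Substrate/ATP was then added and the reaction ran 60 min at rt. ADP-Glo reagent 60 min, detection reagent 30 min, then luminescence read (500 ms integration).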

[3] = Metabolic stability in human liver microsomes assessed as parent compound remaining after 10 mins by LC-MS analysis relative to control; format: ADME, Microsome; conditions: read-out: Stability
[4] = Metabolic stability in human liver microsomes assessed as parent compound remaining after 20 mins by LC-MS analysis relative to control; format: ADME, Microsome; conditions: read-out: Stability
[5] = Metabolic stability in human liver microsomes assessed as parent compound remaining after 180 mins by LC-MS analysis relative to control; format: ADME, Microsome; conditions: read-out: Stability
[6] = Metabolic stability in human liver microsomes assessed as parent compound remaining after 30 mins by LC-MS analysis relative to control; format: ADME, Microsome; conditions: read-out: Stability
[7] = Metabolic stability in human liver microsomes assessed as parent compound remaining after 60 mins by LC-MS analysis relative to control; format: ADME, Microsome; conditions: read-out: Stability
[8] = Metabolic stability in human liver microsomes assessed as parent compound remaining after 240 mins by LC-MS analysis relative to control; format: ADME, Microsome; conditions: read-out: Stability
[9] = target: Glycogen synthase kinase-3 alpha (Homo sapiens, UniProt P49840); experiment: Inhibition of human recombinant full length GSK3alpha using YRRAAVPPSPSLSRHSSPHQ(pS)EDEEE as substrate preincubated with enzyme for 10 mins followed by substrate and 25 uM ATP addition measured after 60 mins by ADP-Glo luminescence assay
Summary of the method: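 Recombinant human GSK3α at 0.50 ng/µL, 25 µM ATP, 0.2 µg/µL substrate G50-58, serial compound dilutions. Kinase was preincubated with compound 10 min at rt, then run 60 min at rt after substrate/ATP addition. ADP-Glo reagent 60 min, detection reagent 30 min, luminescence read. Uninhibited-kinase and ATP/substrate-only controls were included.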

[10] = Metabolic stability in human liver microsomes assessed as parent compound remaining after 120 mins by LC-MS analysis relative to control; format: ADME, Microsome; conditions: read-out: Stability
Blood = experiment: Inhibition of LPS-induced TNFalpha production in human whole blood preincubated with compound for 15 mins followed by LPS addition measured after 2.5 hrs by ELISA; format: functional, tissue-based
[11] = target: T1, Mitogen-activated protein kinase 14; experiment: Inhibition of human recombinant p38alpha MAPK upto 10000 nM using Ulight-CFFKNIVTPRTPPPSQGK-amide as substrate measured after 30 mins by LANCE assay relative to control
[12] = Drug uptake in RjOrl:Swiss CD-1 mouse brain at 10 mg/kg, iv administered as single dose measured after 2 hrs by LC-MS analysis; format: ADME, organism-based; conditions: read-out: Drug uptake
Summary of the method: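 Adult male RjOrl:Swiss CD-1 mice got one intravenous dose of 10 mg/kg. Plasma was sampled at 10, 30 and 120 min. After the last sample the mice were sacrificed and brains dissected. Blood and brain samples were prepared and analysed by LC-MS for parent and sulfoxide metabolite; brain levels reported as ng/g.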

Homo sapiens = species on record: Homo sapiens; experiment: Selectivity ratio, Ratio of IC50 for human recombinant full length GSK3beta to IC50 for p38alpha MAPK (unknown origin)
Summary of the method: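 GSK3β was measured by ADP-Glo using 0.58 ng/µL recombinant human enzyme, 25 µM ATP and 0.2 µg/µL substrate peptide G50-58. Kinase was preincubated with serial compound dilutions for 10 min at rt, then reacted for 60 min at rt, with luminescence read-out. p38α inhibition was measured by ELISA.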

T1 sequence (Q16539 whole entry): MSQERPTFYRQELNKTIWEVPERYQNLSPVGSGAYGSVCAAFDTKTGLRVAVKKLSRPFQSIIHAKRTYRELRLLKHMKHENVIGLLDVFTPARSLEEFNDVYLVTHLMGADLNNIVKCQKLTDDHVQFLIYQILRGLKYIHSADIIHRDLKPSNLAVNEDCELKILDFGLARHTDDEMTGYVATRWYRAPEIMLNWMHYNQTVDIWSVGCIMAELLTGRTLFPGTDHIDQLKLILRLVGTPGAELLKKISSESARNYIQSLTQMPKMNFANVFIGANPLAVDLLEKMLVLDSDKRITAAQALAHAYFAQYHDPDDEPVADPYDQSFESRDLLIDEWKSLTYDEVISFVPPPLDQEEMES
Chain of Glycogen synthase kinase-3 beta (P49841 whole entry): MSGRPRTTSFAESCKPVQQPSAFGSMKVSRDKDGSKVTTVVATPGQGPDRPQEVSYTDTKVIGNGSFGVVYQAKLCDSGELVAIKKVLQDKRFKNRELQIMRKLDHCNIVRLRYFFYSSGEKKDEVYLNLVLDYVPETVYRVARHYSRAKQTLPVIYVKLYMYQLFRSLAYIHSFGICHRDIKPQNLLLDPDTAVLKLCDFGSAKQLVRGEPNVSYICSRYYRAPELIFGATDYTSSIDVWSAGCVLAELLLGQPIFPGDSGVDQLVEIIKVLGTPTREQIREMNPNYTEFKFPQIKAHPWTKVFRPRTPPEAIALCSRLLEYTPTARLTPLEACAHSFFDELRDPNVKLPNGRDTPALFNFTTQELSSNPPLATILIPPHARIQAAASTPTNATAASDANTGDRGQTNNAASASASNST
Chain of Glycogen synthase kinase-3 alpha (P49840 whole entry): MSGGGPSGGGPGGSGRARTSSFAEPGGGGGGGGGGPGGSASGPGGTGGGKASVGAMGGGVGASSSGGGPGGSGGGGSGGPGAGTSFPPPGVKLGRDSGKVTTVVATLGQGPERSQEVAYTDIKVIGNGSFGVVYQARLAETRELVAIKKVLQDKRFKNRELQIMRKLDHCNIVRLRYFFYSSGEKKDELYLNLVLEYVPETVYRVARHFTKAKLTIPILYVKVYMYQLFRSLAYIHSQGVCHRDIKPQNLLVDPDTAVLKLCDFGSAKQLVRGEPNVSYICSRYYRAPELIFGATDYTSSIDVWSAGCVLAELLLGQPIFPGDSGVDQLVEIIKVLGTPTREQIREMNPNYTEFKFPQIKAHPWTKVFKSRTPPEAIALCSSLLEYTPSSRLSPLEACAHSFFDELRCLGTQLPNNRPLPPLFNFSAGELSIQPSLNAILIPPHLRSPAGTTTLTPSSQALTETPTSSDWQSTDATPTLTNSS

Row | Structure (SMILES) | pIC50 [1] | pIC50 [2] | further results
1 | CSc1nc(-c2ccc(F)cc2)c(-c2ccnc(NCC3CC3)c2)[nH]1 | 7.85 | < 5.00 | 
2 | O=C(Nc1cc(-c2[nH]c(-c3ccccc3)nc2-c2ccc(F)cc2)ccn1)C1CC1 | 7.57 | 6.24 | 
3 | O=C(Nc1cc(-c2[nH]c(SCc3ccccc3)nc2-c2ccc(F)cc2)ccn1)C1CCCC1 | 7.70 | 6.18 | 
4 | CSc1nc(-c2ccc(F)cc2)c(-c2ccnc(NC(=O)C3CCC3)c2)[nH]1 | 7.57 | 6.88 | 
5 | CSc1nc(-c2ccc(F)cc2)c(-c2ccnc(NC(=O)CN3CCCC3=O)c2)[nH]1 | 7.64 | 6.90 | 
6 | COc1cc(CCC(=O)Nc2cc(-c3[nH]c(SCc4ccccc4)nc3-c3ccc(F)cc3)ccn2)cc(OC)c1OC | 7.21 | 5.94 | 
7 | Cc1nc(-c2ccc(F)cc2)c(-c2ccnc(NC(=O)C3CC3)c2)[nH]1 | 7.72 | 7.28 | 
8 | CSc1nc(-c2ccc(F)cc2)c(-c2ccnc(NC(=O)CCc3ccc(C(F)(F)F)cc3)c2)[nH]1 | 7.57 | 6.02 | 
9 | O=C(Nc1cc(-c2[nH]c(CCc3ccccc3)nc2-c2ccc(F)cc2)ccn1)C1CC1 | 7.70 | 6.88 | 
10 | COc1cc(CC(=O)Nc2cc(-c3[nH]c(SC)nc3-c3ccc(F)cc3)ccn2)cc(OC)c1OC | 7.89 | 6.29 | 
11 | O=C(Nc1cc(-c2[nH]c(-c3ccco3)nc2-c2ccc(F)cc2)ccn1)C1CC1 | 7.74 | 6.81 | 
12 | CSc1nc(-c2ccc(F)cc2)c(-c2ccnc(NC(=O)[C@H]3C[C@@H](Cl)C3)c2)[nH]1 | 7.74 | 6.77 | 
13 | CSc1nc(-c2ccc(F)cc2)c(-c2ccnc(NC(=O)c3ccccn3)c2)[nH]1 | 7.38 | < 5.00 | 
14 | O=C(Nc1cc(-c2[nH]c(Cc3ccccc3)nc2-c2ccc(F)cc2)ccn1)C1CC1 | 7.74 | 7.23 | remaining at 10 min [3]: 92.4%; remaining at 20 min [4]: 83.6%; remaining at 3 h [5]: 68.7%; remaining at 0.5 h [6]: 78.1%; remaining at 1 h [7]: 69.4%; remaining at 4 h [8]: 66.1%; pIC50 [9]: 6.37; remaining at 2 h [10]: 69.8%
15 | C[S+]([O-])c1ccc(-c2nc(-c3ccc(F)cc3)c(-c3ccncc3)[nH]2)cc1 (centres undefined) [SB-203580] |  |  | pIC50 (Blood): 5.49
16 | COc1ccc(CCC(=O)Nc2cc(-c3[nH]c(SC)nc3-c3ccc(F)cc3)ccn2)cc1 | 7.26 | 6.27 | 
17 | CC(=O)Nc1cc(-c2[nH]c(SCc3ccccc3)nc2-c2ccc(F)cc2)ccn1 | 7.29 | 6.25 | 
18 | CSc1nc(-c2ccc(F)cc2)c(-c2ccnc(NC(=O)C3CCCC3)c2)[nH]1 | 7.40 | 6.87 | 
19 | CSc1nc(-c2ccc(F)cc2)c(-c2ccnc(NC(=O)C3CCCO3)c2)[nH]1 (centres undefined) | 7.55 | 6.28 | 

Row | Structure (SMILES) | pIC50 [1] | pIC50 [2] | further results
20 | CSc1nc(-c2ccnc(NC(=O)C3CC3)c2)c(-c2ccc(F)cc2)n1C | 5.80 | 5.75 | 
21 | Cc1ncc(-c2ccnc(NC(=O)C3CC3)c2)[nH]1 |  | 5.77 | inhibition [11]: 1%
22 | COc1cccc(CCC(=O)Nc2cc(-c3[nH]c(SC)nc3-c3ccc(F)cc3)ccn2)c1 | 7.44 | 6.33 | 
23 | CSc1nc(-c2ccc(F)cc2)c(-c2ccnc(NC(=O)Cc3ccc(C(F)(F)F)cc3)c2)[nH]1 | 7.54 | 5.49 | 
24 | CSc1nc(-c2ccc(F)cc2)c(-c2ccnc(NC(=O)C3CCC(=O)C3)c2)[nH]1 (centres undefined) | 7.68 | 7.14 | 
25 | CSc1nc(-c2ccc(F)cc2)c(-c2ccnc(NC(=O)c3ccoc3)c2)[nH]1 | 7.66 | 5.44 | 
26 | C[S+]([O-])c1nc(-c2ccc(F)cc2)c(-c2ccnc(NC(=O)C3CC3)c2)[nH]1 (centres undefined) | 7.36 | 6.63 | concentration at 2 h [12]: 65.8 ng/g; pIC50 [9]: 5.87
27 | COc1cc(CCC(=O)Nc2cc(-c3[nH]c(SC)nc3-c3ccc(F)cc3)ccn2)cc(OC)c1OC | 7.06 | 6.44 | pIC50 [9]: 5.69
28 | CSc1nc(-c2ccc(F)cc2)c(-c2ccnc(NC(=O)C3CC3)c2)n1C | 6.65 | 6.20 | 
29 | CSc1nc(-c2ccc(F)cc2)c(-c2ccnc(NC(=O)CC3CC3)c2)[nH]1 | 7.82 | 6.67 | 
30 | C[S+]([O-])c1nc(-c2ccc(F)cc2)c(-c2ccnc(NC(=O)C3CCC3)c2)[nH]1 (centres undefined) | 7.54 | 6.37 | 
31 | CSc1nc(-c2ccc(F)cc2)c(-c2ccnc(NC(=O)C3(C(F)(F)F)CC3)c2)[nH]1 | 6.74 | < 5.00 | 
32 | CSc1nc(-c2ccc(F)cc2)c(-c2ccnc(NC(=O)C3CC(=O)C3)c2)[nH]1 | 7.70 | 6.74 | 
33 | O=C(Nc1cc(-c2[nH]c(SCc3ccccc3)nc2-c2ccc(F)cc2)ccn1)C1CC1 | 7.39 | 6.64 | pIC50 [9]: 6.07
34 | O=C(Nc1cc(-c2[nH]cnc2-c2ccc(F)cc2)ccn1)C1CC1 | 7.72 | 7.19 | 
35 | CSc1nc(-c2ccc(F)cc2)c(-c2ccnc(NC(=O)[C@@H]3C[C@H]3c3ccccc3)c2)[nH]1 (relative stereo) | 7.82 | 6.09 | 
36 | CSc1nc(-c2ccc(F)cc2)c(-c2ccnc(NC(=O)[C@H]3C[C@H](Cl)C3)c2)[nH]1 | 7.42 | 6.40 | 
37 | O=C(Cc1ccc(F)cc1)Nc1cc(-c2[nH]c(SCc3ccccc3)nc2-c2ccc(F)cc2)ccn1 | 8.52 | 5.82 | Ratio IC50 (Homo sapiens): > 500; remaining at 4 h [8]: 66%
38 | CSc1nc(-c2ccc(F)cc2)c(-c2ccnc(NC(C)=O)c2)[nH]1 | 7.35 | 6.82 | 
